Results from ChEMBL document CHEMBL1153743, “Pyrrolidinones from the ascomycete fungus Albonectria rigidiuscula” (J Nat Prod, 2009).
Active and inactive are the calls of the source. The calls are words filed in the database; no cut-off is given here.

How the values were obtained:
Format in all cases: functional, cell-based
[1] = test system: MCF7; assay: Cytotoxicity against human MCF7 cells after 48 hrs by MTT assay; details: MCF7, 48 h
[2] = test system: HeLa; assay: Cytotoxicity against human HeLa cells after 48 hrs by MTT assay
How it was run: (§1)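 HeLa cells seeded at 10^4 per well and left to attach overnight. Cells were exposed for 4 h at 37 °C and 5% CO2 to serial dilutions or a single 120 µM level, made from 10 mg/mL DMSO stocks, or to 0.2% DMSO medium. They then grew 48 h in fresh DMEM. MTT (0.5 mg/mL) was added for 3 h in the dark, formazan was dissolved in DMSO, and A540 was read. Run in triplicate; IC50 reported.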

[3] = test system: MCF7; assay: Cytotoxicity against human MCF7 cells at 120 uM after 48 hrs by MTT assay
[4] = test system: HeLa; assay: Cytotoxicity against human HeLa cells at 120 uM after 48 hrs by MTT assay; how it was run: as §1

**Q.** Which IC50 [1] does the source give for `CN1C(=O)[C@@](C)(O)C(=O)[C@@H]1Cc1ccc(O)cc1` here?
**A.** Its IC50 is 100 µM.

**Q.** What about the IC50 [2] of the same molecule?
**A.** Its IC50 is 48.2 µM.

**Q.** How did the IC50 [2] turn out when `O=c1[nH]cc(F)c(=O)[nH]1` [FLUOROURACIL] was run?
**A.** Its IC50 is 10 µM.

**Q.** For `CN1C(=O)[C@@](C)(O)C(=O)[C@@H]1Cc1ccc2c(c1)CC(C(C)(C)O)O2` (stereo partly drawn), which Activity [3] is on record?
**A.** Its Activity is “inactive”.

**Q.** What about the IC50 [1] of the same molecule?
**A.** Its IC50 is > 120 µM.

**Q.** What about the IC50 [2] of the same molecule?
**A.** Its IC50 is > 120 µM.

**Q.** What about the Activity [4] of the same molecule?
**A.** The Activity was “inactive”.

**Q.** Which results are given for `CN1C(=O)[C@@](C)(O)[C@@H](O)[C@@H]1Cc1ccc2c(c1)CC(C(C)(C)O)O2` (stereo partly drawn)?
**A.** Activity [3]: inactive; IC50 [1]: > 120 µM; IC50 [2]: > 120 µM; Activity [4]: inactive

**Q.** What does the source list for `CN1C(=O)[C@@](C)(O)[C@@H](O)[C@@H]1Cc1ccc(O)cc1`?
**A.** IC50 [1]: 95.6 µM; IC50 [2]: 95.6 µM
